Source: ChEMBL document CHEMBL3425411, “Synthesis of β-Carboline-Based N-Heterocyclic Carbenes and Their Antiproliferative and Antimetastatic Activities against Human Breast Cancer Cells” (J Med Chem, 2015)

Key:
Assay type in all cases: functional, cell-based
MCF7 = test: Cytotoxicity against human MCF7 cells assessed as growth inhibition after 24 to 72 hrs by MTT assay
Outline: (§1)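 About 5000 cells/well were grown 24 h in RPMI-1640 with 10% FBS, then given fresh medium with compound at various concentrations (from 10 mM DMSO stocks) for 24, 48 and 72 h. MTT (5 mg/mL stock) was added for 2 h and formazan dissolved in DMSO. Absorbance was read at 595 nm and expressed as percent proliferation versus DMSO control.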

MDA-MB-468 = test: Cytotoxicity against human MDA-MB-468 cells assessed as growth inhibition after 24 to 72 hrs by MTT assay; outline: as §1
[1] = Cytotoxicity against human H1299 cells assessed as growth inhibition after 24 to 72 hrs by MTT assay; details: NCI-H1299; outline: as §1
MDA-MB-231 = test: Cytotoxicity against human MDA-MB-231 cells assessed as growth inhibition after 24 to 72 hrs by MTT assay; outline: as §1

SMILES	IC50 (MCF7) [µM]	IC50 (MDA-MB-468) [µM]	IC50 [1] [µM]	IC50 (MDA-MB-231) [µM]
CCN(CC)CCn1cc2c3[nH]c4ccccc4c3cc(C(=O)OC)[n+]2c1	> 30	> 30	> 30	> 30
COC(=O)c1cc2c3ccccc3[nH]c2c2cn(-c3cccc(Br)c3)c[n+]12	> 30	15.1	26.9	17.9
COC(=O)c1cc2c3ccccc3[nH]c2c2cn(C34CC5CC(CC(C5)C3)C4)c[n+]12	> 30	> 30	> 30	> 30
COC(=O)c1cc2c3ccccc3[nH]c2c2cn(-c3ccccc3Br)c[n+]12	> 30	11	> 30	20.7
COC(=O)c1cc2c3ccccc3[nH]c2c2cn(-c3ccc(F)cc3Br)c[n+]12	13.3	9.51	16.4	10.8
COC(=O)c1cc2c3ccccc3[nH]c2c2cn(-c3cccc(C(F)(F)F)c3)c[n+]12	> 30	10.5	10.9	14.6
COC(=O)c1cc2c3ccccc3[nH]c2c2cn(CCc3ccccc3)c[n+]12	> 30	> 30	> 30	> 30
COC(=O)c1cc2c3ccccc3n(Cc3cc(OC)c(OC)c(OC)c3)c2c2cn(-c3ccc(Cl)cc3)c[n+]12	> 30	> 30	> 30	> 30
COC(=O)c1cc2c3ccccc3[nH]c2c2cn(-c3ccccc3)c[n+]12	> 30	5.82	8.87	> 30
COC(=O)c1cc2c3ccccc3[nH]c2c2cn(C3CCCCC3)c[n+]12	> 30	18.2	> 30	> 30
COC(=O)c1cc2c3ccccc3[nH]c2c2cn(-c3ccc(C)cc3Cl)c[n+]12	> 30	> 30	> 30	14
COC(=O)c1cc2c3ccccc3[nH]c2c2cn(-c3ccccc3I)c[n+]12	5.96	8.02	6.46	7.8
COC(=O)c1cc2c3ccccc3[nH]c2c2cn(Cc3ccccc3)c[n+]12	6.26	> 9.27	23.7	11.8
COC(=O)c1cc2c3ccccc3[nH]c2c2cn(-c3ccc(OC)c(OC)c3)c[n+]12	> 30	11.5	16.4	29.9
COC(=O)c1cc2c3ccccc3[nH]c2c2cn(-c3ccc(Cl)cc3)c[n+]12	25.7	10.2	15.4	9.38
C=CCn1cc2c3[nH]c4ccccc4c3cc(C(=O)OC)[n+]2c1	> 30	> 30	> 30	23
COC(=O)c1cc2c3ccccc3[nH]c2c2cn(Cc3ccc(C)cc3)c[n+]12	> 30	> 30	> 30	11.2
COC(=O)c1cc2c3ccccc3[nH]c2c2cn(-c3ccc(Cl)cc3C)c[n+]12	> 30	20.2	> 30	23.4
COC(=O)c1cc2c3ccccc3[nH]c2c2cn(C3CC3)c[n+]12	> 30	> 30	> 30	> 30
COC(=O)c1cc2c3ccccc3[nH]c2c2cn(Cc3ccc(F)cc3)c[n+]12	> 30	> 30	> 30	12.8
